Source: ChEMBL document CHEMBL1154722, “Syntheses and evaluation of the antioxidant activity of acitretin analogs with amide bond(s) in the polyene spacer” (Eur J Med Chem, 2010)
The source made the active and inactive calls. The rule behind the calls is not given here.

Experiments:
[1] = system: Radical scavenging activity; assay: Antioxidant activity assessed as DPPH radical scavenging activity at 100 uM after 20 mins by spectrophotometry; type: functional
Procedure, shortened: (§1)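 DPPH at 0.05 mM in absolute ethanol mixed with an equal volume of compound in DMSO. Mixture shaken and left 20 or 60 min. Absorbance read at 517 nm to give percent activity. Three replicates averaged.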

[2] = system: Radical scavenging activity; assay: Antioxidant activity assessed as DPPH radical scavenging activity at 100 uM after 60 mins by spectrophotometry; type: functional; procedure, shortened: as §1
[3] = Antioxidant activity assessed as inhibition of AAPH-induced lipid peroxidation at 100 uM; type: functional
Procedure, shortened: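 Run at 37 °C in 0.05 M phosphate buffer pH 7.4 with 10 μL of 16 mM sodium linoleate (stock), compound in DMSO (10 μL). Oxidation started in air by 50 μL of 40 mM AAPH (stock). Conjugated diene formation followed as rising absorbance at 234 nm. Controls carried the same DMSO level. At least triplicate.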

[4] = Inhibition of soybean lipoxygenase assessed as conversion of sodium linoleate to 13-hydroperoxylinoleate; set-up: species or system Glycine max
Procedure, shortened: (§2)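 Soybean lipoxygenase solution (1/9×10^-4 w/v in saline) incubated at room temperature with sodium linoleate and compound in DMSO. Conversion to 13-hydroperoxylinoleate recorded at 234 nm and compared with a standard inhibitor. At least triplicate.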

[5] = system: Rattus norvegicus; assay: Antiinflammatory activity in Fisher 344 rat assessed as inhibition of carrageenan-induced paw edema at 0.01 mmol/Kg, ip administered simultaneously with carrageenan measured after 3.5 hrs relative to control; type: functional; settings: Fisher 344, ip
Procedure, shortened: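 Fischer-344 rats of both sexes (pregnant females excluded), 6–15 per group. Oedema induced in right hind paw by intradermal 0.1 ml 2% carrageenan in water. Compounds suspended in water with a few drops Tween 80, given ip at carrageenan injection. Rats killed at 3.5 h. Injected minus uninjected paw weight compared with water-treated controls as % inhibition. Mean of two experiments.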

[6] = system: Glycine max; assay: Inhibition of soybean lipoxygenase assessed as conversion of sodium linoleate to 13-hydroperoxylinoleate at 100 uM; procedure, shortened: as §2
[7] = system: Glycine max; assay: Inhibition of soybean lipoxygenase assessed as conversion of sodium linoleate to 13-hydroperoxylinoleate at 50 uM; procedure, shortened: as §2
[8] = system: Glycine max; assay: Inhibition of soybean lipoxygenase assessed as conversion of sodium linoleate to 13-hydroperoxylinoleate at 10 uM; procedure, shortened: as §2

SMILES	IC50 [4] [µM]	inhibition [6] [%]	inhibition [7] [%]	inhibition [8] [%]	Activity [1]	Activity [2] [%]	inhibition [3] [%]	inhibition in vivo at 10 µmol/kg [5] [%]
CC(Cc1ccc(O)c(O)c1)C(C)Cc1ccc(O)c(O)c1 (stereo not given)	–	–	–	–	81%	83	–	–
O=C(O)/C=C/c1cn(C(=O)/C=C/c2ccc3c(c2)OCO3)c2ccccc12	65	–	–	–	21%	–	22	34
COc1ccc2c(c1)c(CC(=O)O)c(C)n2C(=O)c1ccc(Cl)cc1 [INDOMETHACIN]	–	–	–	–	–	–	–	47
CC(C)(C)OC(=O)/C=C1/c2ccccc2-c2c(NC(=O)/C=C/c3ccc4c(c3)OCO4)cccc21	–	43	–	–	inactive	6	49	–
O=C(O)/C=C/c1ccc(O)c(O)c1 [CAFFEIC ACID]	600	–	–	–	5.5%	–	17.5	–
COc1cc(C)c(/C=C/C(C)=C/C=C/C(C)=C/C(=O)O)c(C)c1C [ACITRETIN]	–	1	–	–	inactive	–	85	63
COc1cc(OC)c(OC)cc1/C=C/C(=O)n1cc(/C=C/C(=O)OC(C)(C)C)c2ccccc21	–	85	85	0	8.3%	–	80	–
COc1cc(NC(=O)c2cn(C(=O)CCC(=O)O)c3ccccc23)cc(OC)c1OC	–	10	–	–	12.5%	–	34	–
CC(C)(C)OC(=O)/C=C/c1cn(C(=O)/C=C/c2ccc3c(c2)OCO3)c2ccccc12	82.5	–	–	–	13%	–	95	–
COc1ccc(NC(=O)c2cn(C(=O)/C=C/c3cc(OC)c(OC)cc3OC)c3ccccc23)c(OC)c1	–	69	–	–	5%	–	42	–
COc1cc(OC)c(OC)cc1/C=C/C(=O)n1ccc(/C(C)=C/C(=O)OC(C)(C)C)c1	–	39	–	–	8%	–	46	–
COc1cc(OC)c(C2CC(=O)n3c2c(/C=C/C(=O)O)c2ccccc23)cc1OC (stereo not given)	45.2	–	–	–	12%	–	57	9
Cc1c(C)c2c(c(C)c1O)CCC(C)(C(=O)O)O2 (stereo not given)	–	–	–	–	–	–	63	–

Second part, led by results:

IC50 [4] [µM]	inhibition [6] [%]	inhibition [7] [%]	inhibition [8] [%]	SMILES	Activity [1]	Activity [2] [%]	inhibition [3] [%]	inhibition in vivo at 10 µmol/kg [5] [%]
100	–	–	–	COc1ccc(NC(=O)c2cn(C(=O)/C=C/C(=O)OC(C)(C)C)c3ccccc23)c(OC)c1	5%	–	68	58.6
–	57	–	–	COc1cc(NC(=O)c2cn(C(=O)/C=C/C(=O)O)c3ccccc23)cc(OC)c1OC	26%	–	64	–
35	–	–	–	COc1ccc(NC(=O)c2cn(C(=O)/C=C/C(=O)O)c3ccccc23)c(OC)c1	10%	–	77	46
–	42	–	–	COc1cc(NC(=O)c2cn(C(=O)/C=C\C(=O)O)c3ccccc23)cc(OC)c1OC	2%	–	8	–
–	26	–	–	O=C(O)/C=C/C(=O)n1cc(C(=O)Nc2cccc([N+](=O)[O-])c2)c2ccccc21	inactive	–	94	–
52.4	–	–	–	O=C(O)/C=C/C(=O)n1cc(C(=O)Nc2ccccc2)c2ccccc21	1%	–	85	–
